ChEMBL document CHEMBL4371102, “Tricholopardins A and B, Anti-inflammatory Terpenoids from the Fruiting Bodies of Tricholoma pardinum” (J Nat Prod, 2019)
Peptide text beside a SMILES is read from it. * marks the point of attachment. Cbz = O=C(OCc1ccccc1)*

What was measured:
RAW264.7 [1] = test: Anti-inflammatory activity against mouse RAW264.7 cells assessed as inhibition of LPS-stimulated NO production after 18 hrs by Griess reagent based assay; format: functional, cell-based; conditions: RAW264.7, 18 h
Summary of the method: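 RAW264.7 cells were seeded at 2 × 10^5 cells/well in RPMI 1640 with 10% FBS (37 °C, 5% CO2) and preincubated 24 h. They were then exposed 18 h to serial dilutions up to 25 μM (DMSO stock diluted in medium) with LPS 1 μg/mL. Supernatant was mixed 1:1 with Griess reagent for 5 min, and absorbance was read at 570 nm, in triplicate. MG-132 served as positive control.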

THP-1 [2] = test: Anti-inflammatory activity against human THP1 cells assessed as inhibition of LPS-stimulated IL-1beta production at 20 uM preincubated for 30 mins followed by LPS addition and measured after 24 hrs by ELISA relative to control; format: functional
Summary of the method: (§1)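 Cells kept at 37 °C in 5% CO2 with 10% heat-inactivated FBS and 1% penicillin: RAW264.7 in DMEM, THP-1 in RPMI 1640. Cells were pretreated 30 min with compound (2.5–20 μM, from DMSO solution) or dexamethasone (5 μM, positive control), then stimulated with LPS 1 μg/mL for 24 h. Supernatant TNF-α, IL-1β and PGE2 were measured by ELISA. Mean ± SD, n = 3; one-way ANOVA with Dunnett's T3 and two-tailed t test.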

RAW264.7 [3] = test: Anti-inflammatory activity against mouse RAW264.7 cells assessed as inhibition of LPS-stimulated PGE2 production at 20 uM preincubated for 30 mins followed by LPS addition and measured after 24 hrs by ELISA relative to control; format: functional; summary of the method: as §1
RAW264.7 [4] = test: Anti-inflammatory activity against mouse RAW264.7 cells assessed as inhibition of LPS-stimulated PGE2 production preincubated for 30 mins followed by LPS addition and measured after 24 hrs by ELISA; format: functional, cell-based; summary of the method: as §1
RAW264.7 [5] = test: Anti-inflammatory activity against mouse RAW264.7 cells assessed as inhibition of LPS-stimulated IL-1beta production at 20 uM preincubated for 30 mins followed by LPS addition and measured after 24 hrs by ELISA relative to control; format: functional; summary of the method: as §1
RAW264.7 [6] = test: Anti-inflammatory activity against mouse RAW264.7 cells assessed as inhibition of LPS-stimulated IL-1beta production preincubated for 30 mins followed by LPS addition and measured after 24 hrs by ELISA; format: functional, cell-based; summary of the method: as §1
THP-1 [7] = test: Anti-inflammatory activity against human THP1 cells assessed as inhibition of LPS-stimulated PGE2 production preincubated for 30 mins followed by LPS addition and measured after 24 hrs by ELISA; format: functional, cell-based; summary of the method: as §1
RAW264.7 [8] = test: Anti-inflammatory activity against mouse RAW264.7 cells assessed as inhibition of LPS-stimulated TNFalpha production preincubated for 30 mins followed by LPS addition and measured after 24 hrs by ELISA; format: functional, cell-based; summary of the method: as §1
THP-1 [9] = test: Anti-inflammatory activity against human THP1 cells assessed as inhibition of LPS-stimulated TNFalpha production preincubated for 30 mins followed by LPS addition and measured after 24 hrs by ELISA; format: functional, cell-based; summary of the method: as §1
THP-1 [10] = test: Anti-inflammatory activity against human THP1 cells assessed as inhibition of LPS-stimulated IL-1beta production preincubated for 30 mins followed by LPS addition and measured after 24 hrs by ELISA; format: functional, cell-based; summary of the method: as §1
RAW264.7 [11] = test: Anti-inflammatory activity against mouse RAW264.7 cells assessed as inhibition of LPS-stimulated TNFalpha production at 20 uM preincubated for 30 mins followed by LPS addition and measured after 24 hrs by ELISA relative to control; format: functional; summary of the method: as §1
[12] = Cytotoxicity against mouse RAW264.7 cells assessed as cell viability up to 20 uM by MTS assay relative to control; format: cell-based; conditions: read-out: Activity
Summary of the method: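 RAW264.7 macrophages were grown in DMEM with 10% heat-inactivated FBS and 1% penicillin (37 °C, 5% CO2), detached with trypsin-EDTA and seeded in 96-well plates. At 80% confluence they were treated with compound at 2.5–20 μM (dissolved in DMSO). Viability was read by MTS following the kit instructions.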

THP-1 [13] = test: Anti-inflammatory activity against human THP1 cells assessed as inhibition of LPS-stimulated TNFalpha production at 20 uM preincubated for 30 mins followed by LPS addition and measured after 24 hrs by ELISA relative to control; format: functional; summary of the method: as §1

| IC50 (RAW264.7 [1]) | Structure (SMILES) | inhibition at 20 µM (THP-1 [2]) | inhibition at 20 µM (RAW264.7 [3]) | inhibition (RAW264.7 [4]) | inhibition at 20 µM (RAW264.7 [5]) | inhibition (RAW264.7 [6]) | inhibition (THP-1 [7]) | inhibition (RAW264.7 [8]) | inhibition (THP-1 [9]) | inhibition (THP-1 [10]) | inhibition at 20 µM (RAW264.7 [11]) | viability [12] | inhibition at 20 µM (THP-1 [13]) |
| --- | --- | --- | --- | --- | --- | --- | --- | --- | --- | --- | --- | --- | --- |
| 16200 nM | C=C1CC[C@@H](CCO)C(C)(C)[C@H]1C/C=C1/C(=O)OC[C@@H]1O |  |  |  |  |  |  |  |  |  |  |  |  |
| 160 nM | CC(C)C[C@@H](C=O)NC(=O)[C@H](CC(C)C)NC(=O)[C@H](CC(C)C)NC(=O)OCc1ccccc1 [MG-132] (Cbz-Leu-Leu-Leu-aldehyde) |  |  |  |  |  |  |  |  |  |  |  |  |
| 80 nM | CC1=C(C=O)C(C)(C)[C@H](CC[C@H]2CC[C@]3(OC2)O[C@@]2(O)CC[C@]3(C)OC2(C)C)CC1 | 99.3% | 92.5% | Dose-dependent effect | 94.3% | Dose-dependent effect | Dose-dependent effect | Dose-dependent effect | Dose-dependent effect | Dose-dependent effect | 70.9% | 60% | 99.9% |
